# ChEMBL document CHEMBL3120154, “2-[N-Alkyl(R-phenyl)-aminomethyl]-3-phenyl-7-trifluoromethylquinoxalines as anticancer agents inhibitors of folate enzymes” (Eur J Med Chem, 2014)
# How the values were obtained:
# Thymidylate synthase = Thymidylate synthase (Homo sapiens, UniProt P04818); test: Competitive inhibition of human thymidylate synthase by spectrophotometry
# U-251 = test: Cytotoxicity against human U251 cells at 10^-4 M after 48 hrs by SRB assay; assay type: functional; settings: U-251, 48 h, read-out: GI
# How it was run: (§1)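 Second-stage screen in the 60-cell-line human tumor panel at NCI, over a 5-log range (100, 10, 1, 0.1, 0.01 micromolar). Cells were exposed to drug for 48 h and growth was estimated with a sulforhodamine B protein stain. The value is percent growth inhibition at each concentration.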
# SF-539 = test: Cytotoxicity against human SF539 cells at 10^-4 M after 48 hrs by SRB assay; assay type: functional; settings: SF-539, 48 h, read-out: GI; how it was run: as §1
# SF-295 = test: Cytotoxicity against human SF295 cells at 10^-4 M after 48 hrs by SRB assay; assay type: functional; settings: SF-295, 48 h, read-out: GI; how it was run: as §1
# SW-620 = test: Cytotoxicity against human SW620 cells at 10^-4 M after 48 hrs by SRB assay; assay type: functional; settings: SW-620, 48 h, read-out: GI; how it was run: as §1
# HCT-15 = test: Cytotoxicity against human HCT15 cells at 10^-4 M after 48 hrs by SRB assay; assay type: functional; settings: HCT-15, 48 h, read-out: GI
# How it was run: (§2)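 Run by NCI on its 60-line human tumor cell panel, after a three-cell-line prescreen. Cells were exposed to drug for 48 h over a 5-log range: 100, 10, 1, 0.1 and 0.01 micromolar. Growth was estimated by sulforhodamine B (SRB) protein staining. Percent growth inhibition (I%) was recorded at each concentration relative to untreated control cells.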
# HT-29 = test: Cytotoxicity against human HT-29 cells at 10^-4 M after 48 hrs by SRB assay; assay type: functional; settings: HT-29, 48 h, read-out: GI; how it was run: as §2
# NCI-H460 [1] = test: Cytotoxicity against human NCI-H460 cells at 10^-4 M after 48 hrs by SRB assay; assay type: functional; settings: NCI-H460, 48 h, read-out: GI
# How it was run: (§3)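 Run in the NCI 60-cell-line screen after a three-line prescreen. Cells got a 48 h drug exposure; viability/growth was estimated with the sulforhodamine B protein assay. Growth inhibition (I%) was recorded at 100, 10, 1, 0.1 and 0.01 micromolar. Percent growth is relative to untreated control cells, and negative values indicate cell kill.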
# HOP-92 = test: Cytotoxicity against human HOP92 cells at 10^-4 M after 48 hrs by SRB assay; assay type: functional; settings: HOP-92, 48 h, read-out: GI; how it was run: as §2
# RPMI-8226 [2] = test: Cytotoxicity against human RPMI8226 cells at 10^-4 M after 48 hrs by SRB assay; assay type: functional; settings: RPMI-8226, 48 h, read-out: GI; how it was run: as §1
# MOLT-4 = test: Cytotoxicity against human MOLT4 cells at 10^-4 M after 48 hrs by SRB assay; assay type: functional; settings: MOLT-4, 48 h, read-out: GI; how it was run: as §3
# HL-60(TB) = test: Cytotoxicity against human HL-60(TB) cells at 10^-4 M after 48 hrs by SRB assay; assay type: functional; settings: HL-60, 48 h, read-out: GI
# How it was run: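 NCI 60-human-tumour-cell-line screen run over a 5-log dose range (100, 10, 1, 0.1 and 0.01 µM). Cells were exposed to drug for 48 h. Growth was estimated by sulforhodamine B protein staining. Values are percent growth inhibition at each concentration, relative to untreated control cells.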
# NCI-H460 [3] = test: Cytotoxicity against human NCI-H460 cells assessed as cell growth at 10^-4 M after 48 hrs by alamar blue assay relative to untreated control; assay type: functional; settings: NCI-H460, 48 h, read-out: Activity
# How it was run: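 Three-cell-line prescreen. Each line was inoculated and preincubated on a microtiter plate, then the agent was added at a single concentration (10^-4 or 10^-5 M) and incubated 48 h. Endpoint was measured with alamar blue, and growth is reported as a percentage of untreated control cells.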
# BT-549 = test: Cytotoxicity against human BT549 cells at 10^-4 M after 48 hrs by SRB assay; assay type: functional; settings: BT-549, 48 h, read-out: GI; how it was run: as §2
# MDA-MB-435 = test: Cytotoxicity against human MDA-MB-435 cells at 10^-4 M after 48 hrs by SRB assay; assay type: functional; settings: MDA-MB-435, 48 h, read-out: GI; how it was run: as §3
# MDA-MB-231 = test: Cytotoxicity against human MDA-MB-231 cells at 10^-4 M after 48 hrs by SRB assay; assay type: functional; settings: MDA-MB-231, 48 h, read-out: GI; how it was run: as §3
# PC-3 = test: Cytotoxicity against human PC3 cells at 10^-4 M after 48 hrs by SRB assay; assay type: functional; settings: PC-3, 48 h, read-out: GI; how it was run: as §1
# TK-10 = test: Cytotoxicity against human TK10 cells at 10^-4 M after 48 hrs by SRB assay; assay type: functional; settings: TK-10, 48 h, read-out: GI; how it was run: as §1
# RXF 393 = test: Cytotoxicity against human RXF393 cells at 10^-4 M after 48 hrs by SRB assay; assay type: functional; settings: RXF 393, 48 h, read-out: GI; how it was run: as §1
# ACHN = test: Cytotoxicity against human ACHN cells at 10^-4 M after 48 hrs by SRB assay; assay type: functional; settings: read-out: GI; how it was run: as §2
# 786-0 = test: Cytotoxicity against human 786-0 cells at 10^-4 M after 48 hrs by SRB assay; assay type: functional; settings: 786-0, 48 h, read-out: GI; how it was run: as §2
# SK-OV-3 = test: Cytotoxicity against human SKOV3 cells at 10^-4 M after 48 hrs by SRB assay; assay type: functional; settings: SK-OV-3, 48 h, read-out: GI; how it was run: as §1
# [4] = Cytotoxicity against human OVCAR5 cells at 10^-4 M after 48 hrs by SRB assay; assay type: functional; settings: OVCAR-5, 48 h, read-out: GI; how it was run: as §1
# OVCAR-8 = test: Cytotoxicity against human OVCAR8 cells at 10^-4 M after 48 hrs by SRB assay; assay type: functional; settings: OVCAR-8, 48 h, read-out: GI; how it was run: as §1
# OVCAR-3 = test: Cytotoxicity against human OVCAR3 cells at 10^-4 M after 48 hrs by SRB assay; assay type: functional; settings: OVCAR-3, 48 h, read-out: GI; how it was run: as §3
# IGROV-1 = test: Cytotoxicity against human IGROV1 cells at 10^-4 M after 48 hrs by SRB assay; assay type: functional; settings: IGROV-1, 48 h, read-out: GI; how it was run: as §2
# [5] = Cytotoxicity against human UACC257 cells at 10^-4 M after 48 hrs by SRB assay; assay type: functional; settings: UACC-257, 48 h, read-out: GI; how it was run: as §1
# KM12 = test: Cytotoxicity against human KM12 cells at 10^-4 M after 48 hrs by SRB assay; assay type: functional; settings: KM12, 48 h, read-out: GI; how it was run: as §3
# NCI-H322M = test: Cytotoxicity against human NCI-H322M cells at 10^-4 M after 48 hrs by SRB assay; assay type: functional; settings: read-out: GI; how it was run: as §3
# CAKI-1 = test: Cytotoxicity against human Caki1 cells at 10^-4 M after 48 hrs by SRB assay; assay type: functional; settings: CAKI-1, 48 h, read-out: GI; how it was run: as §2
# [6] = Cytotoxicity against human OVCAR4 cells at 10^-6 M after 48 hrs by SRB assay; assay type: functional; settings: OVCAR-4, 48 h, read-out: GI; how it was run: as §1
# RPMI-8226 [7] = test: Cytotoxicity against human RPMI8226 cells at 10^-5 M after 48 hrs by SRB assay; assay type: functional; settings: RPMI-8226, 48 h, read-out: GI; how it was run: as §1
# SK-MEL-2 = test: Cytotoxicity against human SK-MEL-2 cells at 10^-4 M after 48 hrs by SRB assay; assay type: functional; settings: SK-MEL-2, 48 h, read-out: GI; how it was run: as §1
# Chain of Thymidylate synthase (P04818 whole entry): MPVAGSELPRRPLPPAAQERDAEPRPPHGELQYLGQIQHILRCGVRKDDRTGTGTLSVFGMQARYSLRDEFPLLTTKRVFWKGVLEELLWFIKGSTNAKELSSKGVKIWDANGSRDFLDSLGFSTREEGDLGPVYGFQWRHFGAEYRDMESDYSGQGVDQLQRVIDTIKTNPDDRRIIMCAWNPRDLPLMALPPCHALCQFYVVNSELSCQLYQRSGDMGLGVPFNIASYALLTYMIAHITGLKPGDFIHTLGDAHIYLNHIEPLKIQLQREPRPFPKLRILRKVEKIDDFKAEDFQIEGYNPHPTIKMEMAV
Structure (SMILES),inhibition of growth at 100 µM (U-251),inhibition of growth at 100 µM (SF-539),inhibition of growth at 100 µM (SF-295),inhibition of growth at 100 µM (SW-620),inhibition of growth at 100 µM (HCT-15),inhibition of growth at 100 µM (HT-29),inhibition of growth at 100 µM (NCI-H460 [1]),inhibition of growth at 100 µM (HOP-92),inhibition of growth at 100 µM (RPMI-8226 [2]),inhibition of growth at 100 µM (MOLT-4),growth at 100 µM (NCI-H460 [3]),inhibition of growth at 100 µM (BT-549),inhibition of growth at 100 µM (MDA-MB-435),inhibition of growth at 100 µM (MDA-MB-231),inhibition of growth at 100 µM (PC-3),inhibition of growth at 100 µM (TK-10),inhibition of growth at 100 µM (RXF 393),inhibition of growth at 100 µM (ACHN),inhibition of growth at 100 µM (786-0),inhibition of growth at 100 µM (SK-OV-3),also measured
C#CCN(Cc1nc2cc(C(F)(F)F)ccc2nc1-c1ccccc1)c1ccc(F)c(F)c1,59%,96%,74%,82%,82%,70%,90%,63%,107%,82%,18%,67%,81%,90%,78%,48%,103%,56%,44%,< 40%,Ki (Thymidylate synthase): 3560 nM; inhibition of growth at 100 µM (HL-60(TB)): 79%; inhibition of growth at 100 µM [4]: < 40%; inhibition of growth at 100 µM (OVCAR-8): 98%; inhibition of growth at 100 µM (OVCAR-3): 116%; inhibition of growth at 100 µM (IGROV-1): 58%; inhibition of growth at 100 µM [5]: 146%
C#CCN(Cc1nc2cc(C(F)(F)F)ccc2nc1-c1ccccc1)c1ccc(F)cc1,85%,96%,68%,93%,97%,80%,94%,106%,117%,81%,6%,77%,87%,129%,92%,123%,89%,89%,132%,93%,Ki (Thymidylate synthase): 2380 nM; inhibition of growth at 100 µM (KM12): 124%; inhibition of growth at 100 µM (NCI-H322M): 123%; inhibition of growth at 100 µM (HL-60(TB)): 92%; inhibition of growth at 100 µM (CAKI-1): 110%; inhibition of growth at 100 µM [4]: 56%; inhibition of growth at 100 µM (OVCAR-8): 96%; inhibition of growth at 100 µM (OVCAR-3): 94%; inhibition of growth at 100 µM (IGROV-1): 86%; inhibition of growth at 100 µM [5]: 119%
C#CCN(Cc1nc2cc(C(F)(F)F)ccc2nc1-c1ccccc1)c1ccc(C)cc1,181%,77%,150%,79%,181%,200%,96%,93%,44%,85%,17%,104%,149%,163%,58%,181%,137%,193%,184%,191%,Ki (Thymidylate synthase): 510 nM; inhibition of growth at 1 µM [6]: < 40%; inhibition of growth at 100 µM (KM12): 161%; inhibition of growth at 100 µM (NCI-H322M): 180%; inhibition of growth at 100 µM (HL-60(TB)): 105%; inhibition of growth at 10 µM (RPMI-8226 [7]): < 40%; inhibition of growth at 100 µM (CAKI-1): 147%; inhibition of growth at 100 µM [4]: 200%; inhibition of growth at 100 µM (OVCAR-8): 77%; inhibition of growth at 100 µM (OVCAR-3): 164%; inhibition of growth at 100 µM (IGROV-1): 79%; inhibition of growth at 100 µM [5]: 110%; inhibition of growth at 100 µM (SK-MEL-2): 136%
C#CCN(Cc1nc2cc(C(F)(F)F)ccc2nc1-c1ccccc1)c1ccc(OC(F)(F)F)cc1,70%,161%,49%,75%,47%,77%,78%,109%,88%,79%,7%,86%,86%,81%,77%,64%,67%,65%,46%,< 40%,inhibition of growth at 100 µM (KM12): 112%; inhibition of growth at 100 µM (NCI-H322M): 79%; inhibition of growth at 100 µM (CAKI-1): 69%; inhibition of growth at 100 µM [4]: < 40%; inhibition of growth at 100 µM (OVCAR-8): 57%; inhibition of growth at 100 µM (OVCAR-3): 88%; inhibition of growth at 100 µM (IGROV-1): 81%; inhibition of growth at 100 µM [5]: 44%; inhibition of growth at 100 µM (SK-MEL-2): < 40%
CCN(Cc1nc2cc(C(F)(F)F)ccc2nc1-c1ccccc1)c1ccc(OC)c(OC)c1,198%,176%,181%,164%,171%,97%,97%,184%,162%,122%,0%,167%,183%,174%,185%,109%,179%,142%,191%,83%,inhibition of growth at 1 µM [6]: < 40%; inhibition of growth at 100 µM (KM12): 153%; inhibition of growth at 100 µM (NCI-H322M): 96%; inhibition of growth at 100 µM (HL-60(TB)): 153%; inhibition of growth at 10 µM (RPMI-8226 [7]): 97%; inhibition of growth at 100 µM (CAKI-1): 117%; inhibition of growth at 100 µM [4]: 152%; inhibition of growth at 100 µM (OVCAR-8): 174%; inhibition of growth at 100 µM (OVCAR-3): 194%; inhibition of growth at 100 µM (IGROV-1): 178%; inhibition of growth at 100 µM [5]: 192%; inhibition of growth at 100 µM (SK-MEL-2): 172%
